Screening results deposited in PubChem by several laboratories.
This is a sample that favours compounds with a hit; in the whole collection about 4.1% have one here.
hERG protect – hERG (human) protection from proarrhythmic block; CHO-hERG, FluxOR thallium flux, dofetilide IC70 present; Q12809; activation (rescue from dofetilide block), less the hit threshold, % at 10 µM; 0.51% of 310,000 active;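 active means activation above the mean of controls blocked by dofetilide plus 5 SD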;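 further: thallium influx through hERG after potassium depolarization seen as dye fluorescence rise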
KCNQ1 inh – blocks the human KCNQ1 potassium channel | B-score at 10 µM | 1.3% of 310,000 active | P51787 | CHO-K1 KCNQ1, FluxOR thallium flux fluorescence; active compounds read high | AID 2642;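 active means compounds whose thallium flux B-score, printed positive for inhibition, exceeds three library SD while starting fluorescence stays within three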;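 further: channel opened by potassium depolarization with thallium stimulus after 20 min compound exposure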
Cl transport mod – KCC2 (human) Cl- transport modulation | B-score of Tl+ flux slope (higher = more flux/activation; lower = inhibition) at 10 µM | AID 1456 | Q9H2X9 | 2.2% of 190,000 active | KCC2 cells, thallium flux FluoZin-2 fluorescence;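 active means thallium flux slope and its plate-corrected score both differing from the plate sample mean at a set confidence after two filtering rounds, in either direction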;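 further: slope of fluorescence scaled to starting intensity during 10 to 20 s after thallium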
KCNQ1 pot – potentiates or activates the human KCNQ1 potassium channel. CHO-K1 KCNQ1, thallium flux FluxOR fluorescence; active compounds read high. B-score at 10 µM. 0.35% of 310,000 active. AID 2648;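 active means fluorescence ratio B-score, a plate-corrected score, at least three library SD, with initial intensity B-score within 5 SD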
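Medium – assay buffer, equal DMSO in all wells · Material – CHO-K1 cell line with stable KCNQ1 potassium channel expression · Signal – kinetic FluxOR thallium fluorescence, 10-s 1-Hz baseline, 110-s post-stimulus read · Compound – single concentration per compound, DMSO matched to controls · Schedule – 37 °C overnight plating, 90-min dark dye load, 20-min compound pretreatment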
KCNK3 inh – human KCNK3 channel inhibition, primary screen; O14649; CHO-KCNK3 thallium flux, FluxOR fluorescence; active compounds read low; B-score at 10 µM; 0.84% of 340,000 active;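 active means B-score under library mean minus 4 SD, starting fluorescence ratio at most library mean plus 5 SD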;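 further: more negative B-score means stronger inhibition of thallium flux through KCNK3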
Target sequence (O14649 whole entry, looked up): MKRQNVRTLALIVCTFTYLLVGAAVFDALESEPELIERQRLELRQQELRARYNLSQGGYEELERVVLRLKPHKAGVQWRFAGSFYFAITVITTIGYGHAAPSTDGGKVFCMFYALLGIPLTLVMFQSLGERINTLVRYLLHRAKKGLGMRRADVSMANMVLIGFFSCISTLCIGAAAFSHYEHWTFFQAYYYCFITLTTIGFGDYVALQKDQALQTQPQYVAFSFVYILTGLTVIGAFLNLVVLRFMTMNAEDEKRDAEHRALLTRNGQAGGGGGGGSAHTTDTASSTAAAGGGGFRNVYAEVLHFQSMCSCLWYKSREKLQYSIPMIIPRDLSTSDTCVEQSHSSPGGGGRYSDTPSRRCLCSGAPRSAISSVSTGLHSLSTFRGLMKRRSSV
KCNK9 block – human KCNK9 channel inhibition | Q9NPC2 | B-score at 10 µM | 1.2% of 310,000 active | AID 488922 | HEK293 KCNK9, FluxOR thallium flux fluorescence; active compounds read low;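 active means ratio B-score over 3 SD below the library mean, with starting fluorescence within 5 SD of its mean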;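 further: negative B-score means less thallium flux so channel inhibition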
KCC2 secondary – KCC2 (human) modulation, secondary assay; shares compounds with Cl transport mod; HEK293-KCC2, thallium flux, FluoZin2 fluorescence; active compounds read high; normalised thallium flux (F/F0 slope) at 10 µM; 15% of 3,700 active;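 active means thallium flux slope above the same plate's solvent-only control mean plus 3 SD; inconclusive means the two replicate wells disagree; inactive means no significant difference from solvent-only control wells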
KCC2 bumet counter – thallium flux persisting under bumetanide in KCC2 cells, counter-screen secondary assay; shares compounds with Cl transport mod; HEK293-KCC2 + bumetanide/ouabain, thallium flux FluoZin2; active compounds read high; normalized thallium flux at 10 µM; 49% of 3,700 active; AID 1714;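 active means thallium entry rate above the same plate's blocked-transporter control wells by more than 3 SD; inconclusive means the two repeat wells disagree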;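 further: raw slope of fluorescence over initial fluorescence between 10 and 20 s after thallium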
KCC2 secondary2 – KCC2 (human) modulation, second secondary assay | shares compounds with Cl transport mod | normalized thallium flux at 10 µM | AID 1715 | 23% of 3,700 active | HEK293-KCC2, thallium flux FluoZin2 fluorescence; actives lie on both sides; F/F0 rise rate, 10–20 s post-thallium;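 active means thallium flux slope more than 3 SD above or below the plate's solvent-only control mean, mostly below; inconclusive means the two repeat wells disagreed; inactive means no significant shift from solvent-only controls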;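 further: raw slope with 0.1% DMSO as baseline and bumetanide as block control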
HEK293 Tl flux – parental HEK flux effect, counter-screen. shares compounds with Cl transport mod. HEK293 parental cells, thallium flux FluoZin2, ouabain; baseline-ratio fluorescence slope, 10–20 s after thallium. thallium flux rate (normalised fluorescence) at 10 µM. 46% of 3,700 active;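 active means thallium flux rate significantly above the same plate's solvent-only control wells, beyond their mean plus 3 SD; inconclusive means the two replicate wells gave conflicting results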
KCC2 retest ouab – modulates human KCC2 on retest with ouabain. shares compounds with Cl transport mod. HEK293-KCC2, thallium flux FluoZin2 fluorescence; bidirectional: low = inhibitor, high = activator. raw Tl+ flux slope (below DMSO = inhibition, above = activation) at 10 µM. 48% of 3,700 active;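 active means thallium flux slope beyond 3 SD from same-plate DMSO control mean in most replicates, usually higher, sometimes lower; inconclusive means repeat tests gave conflicting results; inactive means no significant difference from controls in most replicates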;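 further: slope of initial-normalized fluorescence between seconds 10 and 20 after thallium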
HEK counter2 – parental HEK flux effect, counter-screen 2 | shares compounds with Cl transport mod | HEK293 parental, thallium flux FluoZin-2 fluorescence slope | thallium flux slope at 10 µM | 33% of 3,700 active;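 active means thallium flux slope above the same plate's solvent-control mean plus 3 SD in both duplicate wells; inconclusive means duplicate wells that disagreed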;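 further: run without ouabain in cells lacking the KCC2 cotransporter; slope of fluorescence scaled to its starting value between 10 and 20 s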
Active calls of the source: *.

What do the screens show for `Cc1ccccc1CC(=O)Nc1ccc(S(=O)(=O)N2CCN(C)CC2)cc1`?
hERG protect: -11; KCNQ1 inh: inactive; KCNQ1 pot: inactive; KCNK3 inh: inactive; KCNK9 block: inactive

What do the screens show for `Cc1ccccc1Nc1nc(N)nc(COC(=O)c2cccn2C)n1`?
hERG protect: -4; KCNQ1 inh: inactive; Cl transport mod: -0.02; KCNQ1 pot: inactive; KCNK3 inh: inactive; KCNK9 block: inactive

What do the screens show for `CCC(=O)Oc1ccc(C(CC)C(CC)c2ccc(OC(=O)CC)cc2)cc1` (stereo not drawn)?
hERG protect: -6; KCNQ1 inh: inactive; Cl transport mod: 11*; KCNQ1 pot: inactive; KCNK3 inh: inactive; KCNK9 block: inactive; KCC2 secondary: 0.007; KCC2 bumet counter: 0.0049; KCC2 secondary2: 0.029; HEK293 Tl flux: 0.008; KCC2 retest ouab: 0.02; HEK counter2: 0.011

What do the screens show for `CC(=O)C1CCC2C3CCC4CC(OC(=O)CCC(=O)O)CCC4(C)C3C(=O)CC12C` (stereo not drawn)?
KCNK3 inh: inactive

How did C=CCn1nc([N+](=O)[O-])nc1Sc1cccc2cccnc12 do in these assays?
hERG protect: 0; KCNQ1 inh: inactive; Cl transport mod: 12*; KCNQ1 pot: inactive; KCNK3 inh: inactive; KCNK9 block: inactive; KCC2 secondary: 0.015*; KCC2 bumet counter: 0.06*; KCC2 secondary2: 0.03; HEK293 Tl flux: 0.018*; KCC2 retest ouab: 0.036*; HEK counter2: 0.011*

How did O=C(NC(=S)Nc1cccc2ncccc12)c1cccs1 do in these assays?
hERG protect: -8; KCNQ1 inh: inactive; Cl transport mod: 8.2*; KCNQ1 pot: inactive; KCNK3 inh: inactive; KCNK9 block: inactive; KCC2 secondary: inconclusive; KCC2 bumet counter: 0.035*; KCC2 secondary2: 0.032; HEK293 Tl flux: 0.016*; KCC2 retest ouab: 0.025*; HEK counter2: 0.018*

Results for O=C(c1ccc(N2CCCCC2)c([N+](=O)[O-])c1)N(Cc1ccccc1)c1ccccn1 ?
hERG protect: -18; KCNQ1 inh: inactive; Cl transport mod: 0.031; KCNQ1 pot: inactive; KCNK3 inh: inactive; KCNK9 block: inactive

How did COc1ccc(NC(=O)Nc2ccc(OC)cc2)cc1 do in these assays?
hERG protect: -4; KCNQ1 inh: inactive; Cl transport mod: 0.47; KCNQ1 pot: inactive; KCNK3 inh: inactive; KCNK9 block: inactive

Results for COc1cc(OC)cc(C(=O)NC(=S)NNC(=O)[C@H]2C[C@@H]2c2ccccc2)c1 ?
hERG protect: -18; KCNQ1 inh: inactive; Cl transport mod: 59*; KCNQ1 pot: 15*; KCNK3 inh: inactive; KCNK9 block: inactive; KCC2 secondary: 0.023*; KCC2 bumet counter: 0.078*; KCC2 secondary2: 0.043*; HEK293 Tl flux: 0.033*; KCC2 retest ouab: 0.059*; HEK counter2: 0.016*
